The record followed here is ChEMBL document CHEMBL1122430, “Nucleosides. 123. Synthesis of antiviral nucleosides: 5-substituted 1-(2-deoxy-2-halogeno-beta-D-arabinofuranosyl)cytosines and -uracils. Some structure-activity relationships” (1983).

Common to all, as to format: functional
The subject of assay [1] is Human alphaherpesvirus 2. As to the kind of experiment: Antiherpetic activity against HSV-2. The settings on record: read-out: ED50 (the source's name). A digest of the protocol:
(§1)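 Plaque-reduction assay on Vero cell monolayers infected with HSV-1 or HSV-2 (strain G). ED50 is the dose that cuts plaque number by 50%.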

Assay [2] relates to Lymphocytic cell line. As to the kind of experiment: Inhibition of growth of normal human lymphocytic cells. The conditions noted are these: read-out: ID50 (the source's name).
Assay [3] relates to Human alphaherpesvirus 1. Put plainly: Antiherpetic activity against HSV-1. The conditions noted are these: read-out: ED50 (the source's name). In outline:
as §1

The mark [4] stands for this setting: Homo sapiens, Lymphocytic cell line.

The structures appear in SMILES notation.

Consider `Nc1nc(=O)n([C@@H]2O[C@H](CO)[C@@H](O)[C@H]2F)cc1I` (stereo in doubt; 9), for which the EC50 in assay [1] came out at 27400 nM; in assay [3] it was 17900 nM. Moreover, in assay [2], the IC50 is 1900 nM.

Take `Nc1nc(=O)n([C@@H]2O[C@H](CO)[C@@H](O)[C@@H]2Br)cc1Br`: the EC50 in assay [1] (Human alphaherpesvirus 2) and in assay [3] (Human alphaherpesvirus 1) was greater than 100000 nM throughout. Also, the IC50 in assay [2] (setting [4]) is 4500 nM.

For `Nc1ccn([C@@H]2O[C@H](CO)[C@@H](O)[C@@H]2F)c(=O)n1`, the EC50 in assay [1] (Human alphaherpesvirus 2) amounted to 300 nM; in assay [3] (Human alphaherpesvirus 1), 120 nM. Also, the IC50 in assay [2] (setting [4]) turned out to be 600 nM.

`Cc1cn([C@@H]2O[C@H](CO)[C@@H](O)[C@@H]2Br)c(=O)[nH]c1=O`: the EC50 in assay [1] (Human alphaherpesvirus 2) and in assay [3] (Human alphaherpesvirus 1) was greater than 100000 nM throughout. For the same compound, the IC50 in assay [2] (setting [4]) is 8000 nM.

Consider `O=c1[nH]c(=O)n([C@@H]2O[C@H](CO)[C@@H](O)[C@H]2F)cc1I`, for which the EC50 in assay [1] (Human alphaherpesvirus 2) is 55 nM; in assay [3] (Human alphaherpesvirus 1), 25 nM. The IC50 in assay [2] (setting [4]) came out at 3300 nM.

Regarding `Cc1cn([C@@H]2O[C@H](CO)[C@@H](O)[C@@H]2Cl)c(=O)[nH]c1=O`, the EC50 in assay [1] (Human alphaherpesvirus 2) and in assay [3] (Human alphaherpesvirus 1) was greater than 100000 nM in each case. In assay [2] (setting [4]), the IC50 is greater than 100000 nM.

Consider `Cc1cn([C@@H]2O[C@H](CO)[C@@H](O)[C@@H]2F)c(=O)[nH]c1=O` [5-METHYL-2'-FLUOROARAURACIL], for which the EC50 in assay [1] (Human alphaherpesvirus 2) and in assay [3] (Human alphaherpesvirus 1) was 13 nM each time. The IC50 in assay [2] (setting [4]) is 1000 nM.

As for `Nc1nc(=O)n([C@H]2O[C@@H](CO)[C@H](O)[C@H]2F)cc1Br`, the EC50 is 20 nM in assay [1] (Human alphaherpesvirus 2) and 190 nM in assay [3] (Human alphaherpesvirus 1). Besides, in assay [2] (setting [4]), the IC50 came out at 5000 nM.

In the case of `Cc1cn([C@@H]2O[C@H](CO)[C@@H](O)[C@@H]2Br)c(=O)nc1N`, the EC50 in assay [1] (Human alphaherpesvirus 2) was 26200 nM; in assay [3] (Human alphaherpesvirus 1), greater than 100000 nM. In addition, in assay [2] (setting [4]), the IC50 is 34000 nM.

Turning to `Nc1nc(=O)n([C@@H]2O[C@H](CO)[C@@H](O)[C@@H]2Cl)cc1I`, the EC50 stood at 90 nM in assay [1] (Human alphaherpesvirus 2) and 3400 nM in assay [3] (Human alphaherpesvirus 1). Besides, the IC50 in assay [2] (setting [4]) was determined as 3500 nM.

`Nc1ccn([C@@H]2O[C@H](CO)[C@@H](O)[C@@H]2Cl)c(=O)n1`: the values for the EC50 in assay [1] (Human alphaherpesvirus 2) and in assay [3] (Human alphaherpesvirus 1) were 3800 nM and 110 nM, respectively. Besides, the IC50 in assay [2] (setting [4]) came to 6 nM.

As for `Cc1cn([C@@H]2O[C@H](CO)[C@@H](O)[C@@H]2F)c(=O)nc1N`, the figures for the EC50 in assay [1] (Human alphaherpesvirus 2) and in assay [3] (Human alphaherpesvirus 1) were 800 nM and 640 nM, respectively. Also, the IC50 in assay [2] (setting [4]) amounted to 800 nM.

Regarding `Nc1nc(=O)n([C@@H]2O[C@H](CO)[C@@H](O)[C@@H]2Br)cc1I`, the EC50 amounted to 2200 nM in assay [1] (Human alphaherpesvirus 2) and 9500 nM in assay [3] (Human alphaherpesvirus 1). The IC50 in assay [2] (setting [4]) was 200 nM.

For `Nc1nc(=O)n([C@@H]2O[C@H](CO)[C@@H](O)[C@@H]2Cl)cc1Br`, the EC50 in assay [1] (Human alphaherpesvirus 2) and in assay [3] (Human alphaherpesvirus 1) was greater than 100000 nM throughout. Further, the IC50 in assay [2] (setting [4]) was greater than 100000 nM.

In the case of `O=c1[nH]c(=O)n([C@H]2O[C@@H](CO)[C@H](O)[C@H]2F)cc1Br`, the EC50 in assay [1] (Human alphaherpesvirus 2) stood at 70 nM; in assay [3] (Human alphaherpesvirus 1) it was 110 nM. The IC50 in assay [2] (setting [4]) worked out at 900 nM.

Consider `Cc1cn([C@@H]2O[C@H](CO)[C@@H](O)[C@@H]2Cl)c(=O)nc1N`, for which the figures for the EC50 in assay [1] (Human alphaherpesvirus 2) and in assay [3] (Human alphaherpesvirus 1) were 220 nM and greater than 100000 nM, respectively. Also, the IC50 in assay [2] (setting [4]) was found to be 20000 nM.

Take `O=c1ccn([C@@H]2O[C@H](CO)[C@@H](O)[C@H]2F)c(=O)[nH]1`: the EC50 in assay [1] (Human alphaherpesvirus 2) was found to be 6000 nM; in assay [3] (Human alphaherpesvirus 1) it was 800 nM. The IC50 in assay [2] (setting [4]) was greater than 100000 nM.

For the compound `Nc1nc(=O)n([C@@H]2O[C@H](CO)[C@@H](O)[C@H]2F)cc1I` (stereo in doubt; 3A), the EC50 in assay [1] and in assay [3] was 10 nM in each case. Besides, the IC50 in assay [2] came to 8600 nM.

As to `Nc1ccn([C@@H]2O[C@H](CO)[C@@H](O)[C@@H]2Br)c(=O)n1`, the EC50 in assay [1] (Human alphaherpesvirus 2) was found to be 4400 nM; in assay [3] (Human alphaherpesvirus 1) it was 3200 nM. Also, the IC50 in assay [2] (setting [4]) was found to be 200 nM.
